Laboratory results reported in ChEMBL document CHEMBL1687698, “Discovery of INCB9471, a Potent, Selective, and Orally Bioavailable CCR5 Antagonist with Potent Anti-HIV-1 Activity” (ACS Med Chem Lett, 2010).
Activity calls are given as the source filed them. No cut-off for these calls is given here.

Legend:
[1] = biological target: T1, C-C chemokine receptor type 5 (Homo sapiens, UniProt P51681); experiment: Displacement of [125I]MIP-1beta from CCR5 in IL-10-stimulated human monocytes; type: cell-based
T1 sequence (P51681 whole entry): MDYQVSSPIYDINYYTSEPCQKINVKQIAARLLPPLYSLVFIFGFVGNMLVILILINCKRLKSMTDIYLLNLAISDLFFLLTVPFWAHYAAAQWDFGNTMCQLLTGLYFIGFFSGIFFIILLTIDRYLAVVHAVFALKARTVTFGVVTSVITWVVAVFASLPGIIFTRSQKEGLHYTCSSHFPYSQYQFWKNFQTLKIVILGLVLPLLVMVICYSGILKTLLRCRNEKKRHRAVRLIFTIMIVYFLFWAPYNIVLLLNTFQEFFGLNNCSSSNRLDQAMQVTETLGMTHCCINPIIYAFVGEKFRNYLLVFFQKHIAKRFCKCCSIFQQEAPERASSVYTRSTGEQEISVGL

[2] = system: Human immunodeficiency virus 1; experiment: Antiviral activity against HIV-1 ADA infected in PHA-stimulated human PBMC cells assessed as viral p24 core protein level after 7 days by ELISA; type: functional, organism-based; conditions: Human immunodeficiency virus 1, ADA, 168 h
Method in brief: (§1)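 Human PBMC activated with PHA, then infected with HIV-1 (ADA or BaL strain). Infectivity was read as viral p24 core protein in the culture supernatants.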

[3] = system: Human immunodeficiency virus 1; experiment: Antiviral activity against HIV-1 BaL infected in PHA-stimulated human PBMC cells assessed as viral p24 core protein level after 7 days by ELISA; type: functional, organism-based; conditions: Human immunodeficiency virus 1, BaL, 168 h; method in brief: as §1
Cytochrome P450 2C9 = Cytochrome P450 2C9 (Homo sapiens, UniProt P11712); experiment: Inhibition of CYP2C9; type: ADME
Chain of Cytochrome P450 2C9 (P11712 whole entry): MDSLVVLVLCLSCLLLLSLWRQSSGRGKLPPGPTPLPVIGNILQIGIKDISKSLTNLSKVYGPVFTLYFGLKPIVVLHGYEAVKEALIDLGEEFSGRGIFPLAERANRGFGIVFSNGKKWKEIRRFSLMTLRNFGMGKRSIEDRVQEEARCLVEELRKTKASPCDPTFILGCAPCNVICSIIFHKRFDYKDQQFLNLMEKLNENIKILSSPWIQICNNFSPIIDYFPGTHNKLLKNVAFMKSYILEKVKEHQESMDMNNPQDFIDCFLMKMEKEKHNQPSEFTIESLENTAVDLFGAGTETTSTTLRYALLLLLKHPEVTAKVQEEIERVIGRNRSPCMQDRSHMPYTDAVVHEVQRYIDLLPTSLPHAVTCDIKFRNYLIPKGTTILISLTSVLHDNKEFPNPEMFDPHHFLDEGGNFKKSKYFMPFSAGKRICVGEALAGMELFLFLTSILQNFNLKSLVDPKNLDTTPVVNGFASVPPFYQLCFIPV

[4] = system: Human immunodeficiency virus 1; experiment: Antiviral activity against HIV-1 R5 clade J infected in human PBMC cells; type: functional; conditions: Human immunodeficiency virus 1, R5 clade J
[5] = Induction of Cytochrome P450 up to 30 uM; type: ADME
[6] = Systemic clearance in dog at 1 mg/kg, iv; type: ADME, organism-based, Canis lupus familiaris; design: dose 1 mg/kg, route intravenous; conditions: in vivo
[7] = Tmax in dog at 20 mg/kg, po; type: ADME, organism-based, Canis lupus familiaris; design: dose 20 mg/kg, route oral; conditions: in vivo
[8] = system: Human immunodeficiency virus 1; experiment: Antiviral activity against HIV-1 R5 clade G infected in human PBMC cells; type: functional; conditions: Human immunodeficiency virus 1, R5 clade G
[9] = Half life in rat at 20 mg/kg, po; type: ADME, organism-based; design: dose 20 mg/kg, route oral; conditions: in vivo
[10] = AUC in rat at 20 mg/kg, po; type: ADME, organism-based; design: dose 20 mg/kg, route oral; conditions: plasma
[11] = Half life in dog at 20 mg/kg, po; type: ADME, organism-based, Canis lupus familiaris; design: dose 20 mg/kg, route oral; conditions: in vivo
Cytochrome P450 3A4 = Cytochrome P450 3A4 (Homo sapiens, UniProt P08684); experiment: Inhibition of CYP3A4; type: ADME
Chain of Cytochrome P450 3A4 (P08684 whole entry): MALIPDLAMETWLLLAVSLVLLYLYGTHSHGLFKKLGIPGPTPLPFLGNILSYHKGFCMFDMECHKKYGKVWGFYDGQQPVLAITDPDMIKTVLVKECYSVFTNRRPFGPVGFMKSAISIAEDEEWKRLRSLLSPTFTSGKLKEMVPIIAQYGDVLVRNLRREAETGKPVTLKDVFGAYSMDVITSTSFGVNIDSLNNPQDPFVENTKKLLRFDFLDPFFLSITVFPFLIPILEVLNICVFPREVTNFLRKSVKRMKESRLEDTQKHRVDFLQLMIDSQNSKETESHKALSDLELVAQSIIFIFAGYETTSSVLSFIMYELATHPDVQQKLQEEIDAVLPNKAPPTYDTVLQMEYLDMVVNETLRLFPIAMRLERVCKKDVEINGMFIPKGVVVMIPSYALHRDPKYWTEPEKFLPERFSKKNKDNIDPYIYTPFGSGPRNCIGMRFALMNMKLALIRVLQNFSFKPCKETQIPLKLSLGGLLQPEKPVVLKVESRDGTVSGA

[12] = system: Human immunodeficiency virus 1; experiment: Antiviral activity against HIV-1 R5 clade B infected in human PBMC cells; type: functional; conditions: Human immunodeficiency virus 1, R5 clade B
Cytochrome P450 1A2 = biological target: T2, Cytochrome P450 1A2 (Homo sapiens, UniProt P05177); experiment: Inhibition of CYP1A2; type: ADME
T2 sequence (P05177 whole entry): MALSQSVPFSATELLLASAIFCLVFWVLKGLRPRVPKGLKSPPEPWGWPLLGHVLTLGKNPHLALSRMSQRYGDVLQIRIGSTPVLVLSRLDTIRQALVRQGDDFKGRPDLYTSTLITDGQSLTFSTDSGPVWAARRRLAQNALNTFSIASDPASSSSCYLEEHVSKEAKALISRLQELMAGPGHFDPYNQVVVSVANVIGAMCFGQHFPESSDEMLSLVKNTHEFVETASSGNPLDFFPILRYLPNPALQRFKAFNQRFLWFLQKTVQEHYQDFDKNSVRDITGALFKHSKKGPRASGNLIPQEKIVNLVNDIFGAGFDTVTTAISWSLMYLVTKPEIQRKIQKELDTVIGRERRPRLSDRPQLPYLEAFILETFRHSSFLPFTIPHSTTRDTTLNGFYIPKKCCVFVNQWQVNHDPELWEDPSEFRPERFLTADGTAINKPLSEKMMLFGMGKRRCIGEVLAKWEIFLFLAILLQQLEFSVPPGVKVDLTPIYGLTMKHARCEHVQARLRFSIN

[13] = Tmax in rat at 20 mg/kg, po; type: ADME, organism-based; design: dose 20 mg/kg, route oral; conditions: in vivo
[14] = Oral bioavailability in rat at 20 mg/kg; type: ADME, organism-based; conditions: in vivo
[15] = Half life in rat at 1 mg/kg, iv; type: ADME, organism-based; design: dose 1 mg/kg, route intravenous; conditions: in vivo
[16] = system: Human immunodeficiency virus 1; experiment: Antiviral activity against HIV-1 R5 clade E infected in human PBMC cells; type: functional; conditions: Human immunodeficiency virus 1, R5 clade E
[17] = Cmax in dog at 20 mg/kg, po; type: ADME, organism-based, Canis lupus familiaris; design: dose 20 mg/kg, route oral; conditions: in vivo
Canis familiaris = experiment: Volume of distribution in dog at 1 mg/kg, iv; type: ADME, organism-based, Canis lupus familiaris; design: dose 1 mg/kg, route intravenous; conditions: in vivo
[18] = Protein binding in human serum assessed as fraction unbound; type: ADME, cell-free
Cytochrome P450 2C19 = Cytochrome P450 2C19 (Homo sapiens, UniProt P33261); experiment: Inhibition of CYP2C19; type: ADME
Chain of Cytochrome P450 2C19 (P33261 whole entry): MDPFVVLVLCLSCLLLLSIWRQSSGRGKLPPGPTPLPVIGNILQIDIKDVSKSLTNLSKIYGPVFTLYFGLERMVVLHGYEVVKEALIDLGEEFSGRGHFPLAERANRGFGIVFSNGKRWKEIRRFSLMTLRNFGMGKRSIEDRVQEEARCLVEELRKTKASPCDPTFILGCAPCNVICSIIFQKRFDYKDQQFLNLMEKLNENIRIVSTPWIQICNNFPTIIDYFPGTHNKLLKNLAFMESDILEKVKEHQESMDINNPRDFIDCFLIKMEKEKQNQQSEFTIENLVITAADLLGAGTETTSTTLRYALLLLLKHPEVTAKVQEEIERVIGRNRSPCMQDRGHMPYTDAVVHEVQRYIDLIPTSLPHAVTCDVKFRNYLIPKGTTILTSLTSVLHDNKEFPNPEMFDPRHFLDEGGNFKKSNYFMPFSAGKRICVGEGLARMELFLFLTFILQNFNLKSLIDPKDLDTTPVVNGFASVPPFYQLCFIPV

[19] = biological target: T1, C-C chemokine receptor type 5; experiment: Antagonist activity at CCR5 assessed as inhibition of ERK phosphorylation; type: functional
[20] = Plasma concentration in rat at 20 mg/kg, po after 24 hrs; type: ADME, organism-based; design: dose 20 mg/kg, route oral
[21] = system: Human immunodeficiency virus 1; experiment: Antiviral activity against HIV-1 R5 clade A infected in human PBMC cells; type: functional; conditions: Human immunodeficiency virus 1, R5 clade A
[22] = Cmax in rat at 20 mg/kg, po; type: ADME, organism-based; design: dose 20 mg/kg, route oral; conditions: in vivo
[23] = biological target: T1, C-C chemokine receptor type 5; experiment: Activation of CCR5 in human PBMC cells; type: cell-based
Cytochrome P450 2D6 = Cytochrome P450 2D6 (Homo sapiens, UniProt P10635); experiment: Inhibition of CYP2D6; type: ADME
Chain of Cytochrome P450 2D6 (P10635 whole entry): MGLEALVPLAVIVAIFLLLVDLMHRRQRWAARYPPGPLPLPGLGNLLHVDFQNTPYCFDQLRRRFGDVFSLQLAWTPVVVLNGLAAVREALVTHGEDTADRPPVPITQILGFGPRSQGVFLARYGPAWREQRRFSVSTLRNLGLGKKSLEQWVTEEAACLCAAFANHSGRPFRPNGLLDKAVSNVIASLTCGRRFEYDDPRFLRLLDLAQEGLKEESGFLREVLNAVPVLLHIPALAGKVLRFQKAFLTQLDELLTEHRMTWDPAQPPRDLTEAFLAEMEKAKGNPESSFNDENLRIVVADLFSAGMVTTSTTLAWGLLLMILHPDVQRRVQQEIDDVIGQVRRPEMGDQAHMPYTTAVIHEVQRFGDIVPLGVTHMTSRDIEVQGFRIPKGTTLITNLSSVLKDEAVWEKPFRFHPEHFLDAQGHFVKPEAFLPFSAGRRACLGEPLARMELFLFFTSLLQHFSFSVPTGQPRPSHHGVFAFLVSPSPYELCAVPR

[24] = Half life in human in repeated dosing regimen; type: ADME, organism-based; conditions: in vivo
[25] = Half life in dog at 1 mg/kg, iv; type: ADME, organism-based, Canis lupus familiaris; design: dose 1 mg/kg, route intravenous; conditions: in vivo
Rattus norvegicus = experiment: Volume of distribution in rat at 1 mg/kg, iv; type: ADME, organism-based; design: dose 1 mg/kg, route intravenous; conditions: in vivo
[26] = AUC in dog at 20 mg/kg, po; type: ADME, organism-based, Canis lupus familiaris; design: dose 20 mg/kg, route oral; conditions: plasma
[27] = system: Human immunodeficiency virus 1; experiment: Antiviral activity against HIV-1 R5 clade F infected in human PBMC cells; type: functional; conditions: Human immunodeficiency virus 1, R5 clade F
[28] = Systemic clearance in rat at 1 mg/kg, iv; type: ADME, organism-based; design: dose 1 mg/kg, route intravenous; conditions: in vivo
[29] = system: Human immunodeficiency virus 1; experiment: Antiviral activity against HIV-1 R5 clade D infected in human PBMC cells; type: functional; conditions: Human immunodeficiency virus 1, R5 clade D
[30] = Permeability across basolateral to apical side in human Caco2 cells; type: ADME, cell-based; conditions: Caco-2, read-out: permeability
[31] = biological target: Voltage-gated inwardly rectifying potassium channel KCNH2 (Homo sapiens, UniProt Q12809); experiment: Inhibition of human hERG
Chain of Voltage-gated inwardly rectifying potassium channel KCNH2 (Q12809 whole entry): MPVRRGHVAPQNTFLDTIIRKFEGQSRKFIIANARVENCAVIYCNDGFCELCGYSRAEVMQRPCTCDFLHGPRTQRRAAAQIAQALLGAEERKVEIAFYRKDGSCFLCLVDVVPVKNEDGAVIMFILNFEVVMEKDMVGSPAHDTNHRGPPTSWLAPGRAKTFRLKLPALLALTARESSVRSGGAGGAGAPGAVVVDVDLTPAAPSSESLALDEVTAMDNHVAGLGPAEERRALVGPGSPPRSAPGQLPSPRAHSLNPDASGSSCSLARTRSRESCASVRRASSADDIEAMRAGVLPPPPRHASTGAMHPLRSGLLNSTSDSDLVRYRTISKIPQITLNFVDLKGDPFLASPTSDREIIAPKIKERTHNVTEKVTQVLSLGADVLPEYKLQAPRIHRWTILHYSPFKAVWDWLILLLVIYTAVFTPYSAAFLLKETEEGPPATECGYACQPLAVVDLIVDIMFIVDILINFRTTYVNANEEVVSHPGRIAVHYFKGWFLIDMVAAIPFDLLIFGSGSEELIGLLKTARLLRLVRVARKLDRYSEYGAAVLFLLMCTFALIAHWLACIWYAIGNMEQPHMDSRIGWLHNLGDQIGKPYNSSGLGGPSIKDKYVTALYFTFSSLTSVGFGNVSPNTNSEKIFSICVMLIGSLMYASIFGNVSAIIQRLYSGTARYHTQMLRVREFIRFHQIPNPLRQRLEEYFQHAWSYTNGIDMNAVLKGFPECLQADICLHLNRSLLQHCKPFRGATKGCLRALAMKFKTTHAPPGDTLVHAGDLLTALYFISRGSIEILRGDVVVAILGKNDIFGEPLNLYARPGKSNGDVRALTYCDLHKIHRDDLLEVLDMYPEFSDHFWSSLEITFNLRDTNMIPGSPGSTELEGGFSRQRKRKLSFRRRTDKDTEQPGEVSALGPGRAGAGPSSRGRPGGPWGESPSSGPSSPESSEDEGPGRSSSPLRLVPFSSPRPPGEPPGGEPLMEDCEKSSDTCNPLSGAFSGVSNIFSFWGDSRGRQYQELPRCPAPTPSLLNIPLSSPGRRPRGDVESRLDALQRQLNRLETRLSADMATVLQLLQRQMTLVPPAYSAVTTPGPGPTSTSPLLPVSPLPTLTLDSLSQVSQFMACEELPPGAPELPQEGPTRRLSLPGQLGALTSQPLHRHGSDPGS
Method in brief: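 hERG potassium current was measured by patch clamp, and IC50 was derived from current inhibition.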

[32] = biological target: T1, C-C chemokine receptor type 5; experiment: Antagonist activity at CCR5 assessed as inhibition of receptor internalization; type: functional
[33] = biological target: T1, C-C chemokine receptor type 5; experiment: Antagonist activity at CCR5 assessed as inhibition of intracellular calcium mobilization; type: functional, cell-based
[34] = Oral bioavailability in dog at 20 mg/kg; type: ADME, organism-based, Canis lupus familiaris; conditions: in vivo
[35] = AUC in rat at 1 mg/kg, iv; type: ADME, organism-based; design: dose 1 mg/kg, route intravenous; conditions: plasma
[36] = AUC in dog at 1 mg/kg, iv; type: ADME, organism-based, Canis lupus familiaris; design: dose 1 mg/kg, route intravenous; conditions: plasma
[37] = system: Human immunodeficiency virus 1; experiment: Antiviral activity against HIV-1 X4 infected in PBMC cells; type: functional, organism-based
[38] = system: Human immunodeficiency virus 1; experiment: Antiviral activity against HIV-1 R5 clade C infected in human PBMC cells; type: functional; conditions: Human immunodeficiency virus 1, R5 clade C

SMILES: CO[C@H]1Cc2cc(C(F)(F)F)ccc2[C@@H]1N1CCN(C2(C)CCN(C(=O)c3c(C)ncnc3C)CC2)C[C@@H]1C
- IC50 [1]: > 1000 nM

SMILES: Cc1ncnc(C)c1C(=O)N1CCC(C)(N2CCN([C@@H]3c4ccc(C(F)(F)F)cc4C[C@H]3O)[C@@H](C)C2)CC1
- IC50 [1]: 211 nM

SMILES: CO[C@@H]1Cc2cc(C(F)(F)F)ccc2[C@H]1N1CCN(C2(C)CCN(C(=O)c3c(C)ncnc3C)CC2)C[C@@H]1C
- IC50 [2]: 12 nM
- IC50 [3]: 11 nM
- IC50 [1]: 4.6 nM

SMILES: Cc1ncnc(C)c1C(=O)N1CCC(C)(N2CCN([C@H]3c4ccc(C(F)(F)F)cc4C[C@@H]3O)[C@@H](C)C2)CC1
- IC50 [1]: > 1000 nM

SMILES: CCO[C@H]1Cc2cc(C(F)(F)F)ccc2[C@@H]1N1CCN(C2(C)CCN(C(=O)c3c(C)ncnc3C)CC2)C[C@@H]1C
- IC50 [1]: > 1000 nM

SMILES: Cc1ncnc(C)c1C(=O)N1CCC(C)(N2CCN(C3CCc4cc(Br)ccc43)[C@@H](C)C2)CC1 (mixture of isomers)
- IC50 [1]: 190 nM

SMILES: Cc1ncnc(C)c1C(=O)N1CCC(C)(N2CCN(C3CCc4cc(C(F)(F)F)ccc43)[C@@H](C)C2)CC1 (single isomer, unassigned)
- IC50 [3]: 19 nM
- IC50 [1]: 5 nM

SMILES: Cc1ncnc(C)c1C(=O)N1CCC(C)(N2CCN(C3CCc4cc(Br)ccc43)[C@@H](C)C2)CC1 (single isomer, unassigned; diastereomer 1)
- IC50 [3]: 334 nM
- IC50 [1]: 3.9 nM

SMILES: CCO[C@@H]1Cc2cc(C(F)(F)F)ccc2[C@H]1N1CCN(C2(C)CCN(C(=O)c3c(C)ncnc3C)CC2)C[C@@H]1C [INCB-9471]
- IC50 [2]: 0.36 nM
- IC50 (Cytochrome P450 2C9): > 25000 nM
- IC90 [4]: 9 nM
- Activity [5]: Not Active
- clearance [6]: 3.33 mL/min/kg
- IC50 [3]: 0.16 nM
- Tmax [7]: 0.5 h
- IC90 [8]: 9 nM
- half-life [9]: 12 h
- AUC [10]: 55.2 µM·h
- half-life [11]: 17 h
- IC50 (Cytochrome P450 3A4): > 25000 nM
- IC90 [12]: 9 nM
- IC50 (Cytochrome P450 1A2): > 25000 nM
- Tmax [13]: 3 h
- bioavailability [14]: 100%
- half-life [15]: 6 h
- IC90 [16]: 9 nM
- Cmax [17]: 14 µM
- Vd (Canis familiaris): 3.8 L/kg
- fraction unbound [18]: 0.16
- IC50 (Cytochrome P450 2C19): > 25000 nM
- IC50 [19]: 3 nM
- concentration at 24 h [20]: 1.09 µM
- IC90 [21]: 9 nM
- Cmax [22]: 4.07 µM
- Kd [23]: 3.1 nM
- IC50 (Cytochrome P450 2D6): > 25000 nM
- half-life [24]: 58 h
- half-life [25]: 11 h
- Vd (Rattus norvegicus): 4.1 L/kg
- AUC [26]: 150 µM·h
- IC90 [27]: 9 nM
- clearance [28]: 10.3 mL/min/kg
- IC90 [29]: 9 nM
- Papp B→A [30]: 16.5 ×10⁻⁶ cm/s
- IC50 [31]: 4500 nM
- IC50 [32]: 1.5 nM
- IC50 [33]: 16 nM
- bioavailability [34]: 95%
- AUC [35]: 2.9 µM·h
- AUC [36]: 7.85 µM·h
- IC50 [1]: 6.5 nM
- Activity [37]: inactive
- IC90 [38]: 9 nM

SMILES: COC[C@@H](c1ccc(C(F)(F)F)cc1)N1CCN(C2(C)CCN(C(=O)c3c(C)ncnc3C)CC2)C[C@@H]1C [VICRIVIROC]
- IC50 [2]: 0.56 nM
- IC50 [3]: 0.23 nM
- half-life [24]: 28 h
